Consider 6 compounds from ChEMBL document CHEMBL1133118 (J Med Chem, 2000).

pIC50, pKi: −log10 of the molar value.

For experiment [1], the target named is Adenosine receptors; A1 & A3 (Homo sapiens) (UniProt P30542+P0DMS8). The experiment is described as follows: Ratio of binding affinity of human A1 receptor to that of human A3 receptor. In kind it is protein assay. The gist of the method:
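Ki ratio from displacement in CHO membranes, 6–8 concentrations, n=3-6, filtration counting. A1: 1 nM [3H]DPCPX, 50 μg protein, 120 min at 25 °C, nonspecific with 10 μM CHA. A3: 1 nM [3H]MRE3008-F20, 50 μg protein, Tris/10 mM MgCl2 pH 7.4, 120 min at 4 °C, nonspecific with 1 μM MRE3008-F20.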

The target of experiment [2] is T1, Adenosine receptor A3 (Homo sapiens) (UniProt P0DMS8).
T1 sequence (whole entry): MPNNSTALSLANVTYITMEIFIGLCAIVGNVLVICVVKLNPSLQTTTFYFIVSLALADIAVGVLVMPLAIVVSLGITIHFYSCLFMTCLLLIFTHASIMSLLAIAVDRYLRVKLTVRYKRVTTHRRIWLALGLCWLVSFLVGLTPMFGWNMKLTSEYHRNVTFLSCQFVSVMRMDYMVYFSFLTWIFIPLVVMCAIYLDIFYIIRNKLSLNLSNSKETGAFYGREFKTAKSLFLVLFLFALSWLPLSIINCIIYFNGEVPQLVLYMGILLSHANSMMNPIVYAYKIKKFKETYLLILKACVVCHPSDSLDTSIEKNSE
The following applies: CHO, 1 uM.

For experiment [3], the target named is T2, Adenosine receptor A3 (Homo sapiens, UniProt P0DMS8).
T2 sequence (P0DMS8 whole entry): T1 sequence (whole entry)
The experiment is described as follows: Inhibition of cAMP accumulation in CHO cells expressing human adenosine A3 receptor; range 10.8-21.5. In kind it is functional, cell-based. In general terms: Changes in cAMP serve as a functional read-out for many G protein-coupled receptors.

The next experiment deals with Adenosine receptor A2a (Homo sapiens, UniProt P29274). The experiment is described as follows: Displacement of [3H]-SCH- 58261 from human adenosine A2A receptor expressed in CHO cells; range 160-210. In kind it is cell-based. The gist of the method: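 CHO membranes expressing human A2A receptor (50 μg protein) in 50 mM Tris HCl, 10 mM MgCl2, pH 7.4, competed against [3H]SCH 58261. At least 6–8 test concentrations were used, with 60 min incubation at 25 °C. Nonspecific binding defined by 50 μM NECA; n=3-6.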

The target in experiment [4] is Adenosine receptors; A2b & A3 (Homo sapiens) (UniProt P29275+P0DMS8). The experiment is described as follows: Ratio of binding affinity of human A2B receptor to that of human A3 receptor. In kind it is protein assay. In a few lines:
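Ki ratio, n=3-6, 6–8 concentrations. A2B in HEK-293 membranes (20 μg): 40 nM [3H]DPCPX, 50 mM Tris HCl, 10 mM MgCl2, 1 mM EDTA, 0.1 mM benzamidine pH 7.4, 2 IU/mL adenosine deaminase, 60 min at 25 °C, nonspecific with 100 μM NECA. A3 in CHO membranes (50 μg): 1 nM [3H]MRE3008-F20, 120 min at 4 °C.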

The target in experiment [5] is T2, Adenosine receptor A3. The experiment is described as follows: Displacement of [3H]MRE3008-F20 from human adenosine A3 receptor expressed in CHO cells; range 1.42-1.79. In kind it is cell-based.
The target of experiment [6] is T3, Adenosine receptor A2b (Homo sapiens, UniProt P29275).
T3 sequence (P29275 whole entry): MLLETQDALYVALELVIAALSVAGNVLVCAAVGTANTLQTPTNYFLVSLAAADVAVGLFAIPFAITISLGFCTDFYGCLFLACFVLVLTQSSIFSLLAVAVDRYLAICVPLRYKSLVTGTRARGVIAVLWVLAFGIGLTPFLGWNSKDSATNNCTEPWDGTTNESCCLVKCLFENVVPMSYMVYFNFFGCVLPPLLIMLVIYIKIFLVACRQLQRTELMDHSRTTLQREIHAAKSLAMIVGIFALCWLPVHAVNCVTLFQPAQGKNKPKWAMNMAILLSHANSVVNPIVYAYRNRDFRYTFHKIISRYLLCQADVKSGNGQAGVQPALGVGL
The experiment is described as follows: Displacement of [3H]DPCPX from Adenosine A2b receptor expressed in […]; range 107-210. In kind it is cell-based.

Experiment [7] has as its target T2, Adenosine receptor A3. The experiment is described as follows: Displacement of [3H]MRE3008-F20 from human adenosine A3 receptor expressed in CHO cells; range 0.51-0.70. In kind it is cell-based. Background: In a radioligand displacement assay an active substance lowers the binding of a labelled ligand.
Experiment [8] concerns the target T2, Adenosine receptor A3. The experiment is described as follows: Inhibition of cAMP accumulation in CHO cells expressing human adenosine A3 receptor; range 2.5-9.3. In kind it is functional, cell-based.
The target of experiment [9] is T3, Adenosine receptor A2b. The experiment is described as follows: Displacement of [3H]DPCPX from Adenosine A2b receptor expressed in […]; range 188-320. In kind it is cell-based. In a few lines:
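Human recombinant A2B receptor was expressed in HEK-293 cell membranes (20 μg protein). Incubated with 40 nM [3H]DPCPX in 50 mM Tris HCl, 10 mM MgCl2, 1 mM EDTA, 0.1 mM benzamidine, pH 7.4, with 2 IU/mL adenosine deaminase, at least 6–8 test concentrations, 60 min, 25 °C. Nonspecific binding was taken with 100 μM NECA; n=3-6.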

The target of experiment [10] is T2, Adenosine receptor A3. The experiment is described as follows: Displacement of [3H]MRE3008-F20 from human adenosine A3 receptor expressed in CHO cells; range 7.2-8.9. In kind it is cell-based.
Experiment [11] deals with T1, Adenosine receptor A3 (Homo sapiens). The experiment is described as follows: Percentage of blockade by 1 uM of the inhibition by 100 nM IB-MECA-inhibited cAMP accumulation in CHO cells expressing human adenosine A3 receptor. In kind it is functional, cell-based. The gist of the method: (§1)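 CHO cells stably expressing human A3 receptor; membranes in 50 mM Tris HCl, 10 mM MgCl2, 1 mM EDTA pH 7.4 with 5 μM GTP, 0.5 mM […] and 2.0 IU/mL adenosine deaminase. Preincubated 10 min at 37 °C, then IB-MECA (100 nM) and/or antagonist with 1 mM ATP and 10 μM forskolin for 10 min. Boiled 2 min. cAMP read by [3H]cAMP competition with adrenal binding protein.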

In experiment [12] the target is T3, Adenosine receptor A2b. The experiment is described as follows: Displacement of [3H]DPCPX from Adenosine A2b receptor expressed in HEK-293 cells; range 81-101.
Experiment [13] has as its target T2, Adenosine receptor A3. The experiment is described as follows: Inhibition of cAMP accumulation in CHO cells expressing human adenosine A3 receptor. In kind it is functional, cell-based.
Experiment [14] deals with T2, Adenosine receptor A3. The experiment is described as follows: Displacement of [3H]MRE3008-F20 from human adenosine A3 receptor expressed in CHO cells; […]. In kind it is cell-based.
In experiment [15] the target is T3, Adenosine receptor A2b. The experiment is described as follows: Displacement of [3H]DPCPX from Adenosine A2b receptor expressed in […]; range 70-94. In kind it is cell-based.
Another experiment addresses T4, Adenosine receptor A1 (Homo sapiens, UniProt P30542).
T4 sequence (P30542 whole entry): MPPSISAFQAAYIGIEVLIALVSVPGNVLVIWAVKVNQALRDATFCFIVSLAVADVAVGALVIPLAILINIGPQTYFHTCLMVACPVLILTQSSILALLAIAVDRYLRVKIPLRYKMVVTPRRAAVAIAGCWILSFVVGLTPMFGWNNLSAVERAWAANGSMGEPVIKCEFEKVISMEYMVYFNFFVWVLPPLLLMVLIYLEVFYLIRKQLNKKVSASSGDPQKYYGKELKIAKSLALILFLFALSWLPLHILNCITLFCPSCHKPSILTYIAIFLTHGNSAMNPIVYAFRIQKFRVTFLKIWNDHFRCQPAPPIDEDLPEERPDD
The experiment is described as follows: Displacement of [3H]DPCPX from human adenosine A1 receptor expressed in CHO cells; range 1.72-2.36. In kind it is cell-based.

The target of experiment [16] is T1, Adenosine receptor A3 (Homo sapiens). The experiment is described as follows: Percent reversal of 100 nM IB-MECA-inhibited cAMP accumulation in CHO cells expressing human adenosine A3 receptor at 1 uM. In kind it is functional, cell-based. The gist of the method:
as §1

Experiment [17] deals with T2, Adenosine receptor A3. The experiment is described as follows: Displacement of [3H]MRE3008-F20 from human adenosine A3 receptor expressed in CHO cells; range 664-738. In kind it is cell-based.
In experiment [18] the target is T3, Adenosine receptor A2b. The experiment is described as follows: Displacement of [3H]-DPCPX from Adenosine A2b receptor expressed in […]; range 7.4-11.3. In kind it is cell-based.
Experiment [19] deals with T2, Adenosine receptor A3. The experiment is described as follows: biochemical.

As a reminder, the inhibition is the share of the control response that was lost under treatment. What is called pIC50 is −log10 of the IC50, conventionally taken in molar units. For orientation: pKi means the Ki on a negative log10 scale, so that one unit is a factor of ten.

Sequence of Adenosine receptor A2a (P29274 whole entry): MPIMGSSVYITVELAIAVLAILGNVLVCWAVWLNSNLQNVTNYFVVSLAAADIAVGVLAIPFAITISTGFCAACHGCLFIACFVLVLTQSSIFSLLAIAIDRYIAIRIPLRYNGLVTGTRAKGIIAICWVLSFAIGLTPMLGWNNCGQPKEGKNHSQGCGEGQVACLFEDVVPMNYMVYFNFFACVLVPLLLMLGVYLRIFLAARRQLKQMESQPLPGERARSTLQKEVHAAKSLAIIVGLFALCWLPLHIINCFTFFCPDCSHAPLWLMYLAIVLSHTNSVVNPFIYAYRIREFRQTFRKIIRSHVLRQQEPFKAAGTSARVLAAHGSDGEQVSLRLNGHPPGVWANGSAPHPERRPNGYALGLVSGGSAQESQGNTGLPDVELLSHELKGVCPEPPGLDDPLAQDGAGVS

Turning to `CCn1cc2c(nc(NC(=O)Nc3cccc(Cl)c3)n3nc(-c4ccco4)nc23)n1`, the Ratio turned out to be 155 in experiment [1] and 93.7 in experiment [4]. For the same compound, in [2], the inhibition is 68%. The compound further had a pIC50 against Adenosine receptor A3 [3] of 7.83. The negative-log Ki (pKi) is 6.74 on Adenosine receptor A2a, 8.80 at Adenosine receptor A3 [5] and 6.82 on Adenosine receptor A2b [6].
As for `CCn1cc2c(nc(NC(=O)Nc3ccc(OC)cc3)n3nc(-c4ccco4)nc23)n1`, the Ratio in experiment [1] was 1710; in experiment [4], 408. Moreover, the results for the pKi at Adenosine receptor A3 [7] and at Adenosine receptor A2b [9] were 9.22 and 6.61, respectively. Moreover, the pIC50 against Adenosine receptor A3 [8] was 8.32.
Take `O=C(Nc1cccc(Cl)c1)Nc1nc2nn(CCc3ccccc3)cc2c2nc(-c3ccco3)nn12`: the pKi was 8.10 on Adenosine receptor A3 [10] and 7.05 at Adenosine receptor A2b [12]. The Ratio in experiment [1] was found to be 6.3; in experiment [4], 11.2. The same compound displayed an inhibition in experiment [11] of 58%.
`COc1ccc(NC(=O)Nc2nc3nn(CCc4ccccc4)cc3c3nc(-c4ccco4)nn23)cc1` gave a pIC50 against Adenosine receptor A3 [13] of 7.86. For the same compound, the Ratio was found to be 205 in experiment [1] and 82.6 in experiment [4]. Moreover, the pKi on Adenosine receptor A3 [14] is 9.01; at Adenosine receptor A2b [15], 7.09.
Regarding `CC(C)CCn1cc2c(nc(N)n3nc(-c4ccco4)nc23)n1`, the pKi on Adenosine receptor A1 is 8.70; at Adenosine receptor A3 [17], 6.15; on Adenosine receptor A2b [18], 8.04. The results for the Ratio in experiment [1] and in experiment [4] were 0.002 and 0.013, respectively. In addition, in experiment [16], the inhibition was found to be 14%.
The compound `Nc1nc2ccc(Cl)cc2c2nc(-c3ccco3)nn12` [CGS-15943] gave a pIC50 on Adenosine receptor A3 [13] of 6.39. Moreover, the inhibition in experiment [11] was 30%. Further, the pKi at Adenosine receptor A3 [19] was 7.07.
